ChEMBL document CHEMBL4184148 (Bioorg Med Chem Lett, 2017)

Tests used:
Aurora kinase B = Aurora kinase B (Homo sapiens, UniProt Q96GD4); test: Inhibition of Aurora B in human HCT116 cells assessed as reduction in histone H3 phosphorylation at S10 residues after 4 hrs by Western blot analysis; assay type: cell-based
Outline: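 Cells were exposed to compound in dose-response for 4 h, then lysed for western blotting of histone H3 pS10. The cellular EC50 was derived from the dose-response curves. Three replicate experiments were run.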

[1] = tested on: Tyrosine-protein kinase ABL1 (Homo sapiens), P00519 [Q252H]; test: Binding affinity to human phosphorylated ABL1 Q252H mutant expressed in HEK293 cells at 1 uM by Kinomescan method relative to control; assay type: cell-based
[2] = biological target: Tyrosine-protein kinase ABL2 (Homo sapiens) (UniProt P42684); test: Binding affinity to wild-type human ABL2 (A248 to G542 residues) expressed in Escherichia coli BL21 at 1 uM by Kinomescan method relative to control
[3] = biological target: Activin receptor type-1 (Homo sapiens) (UniProt Q04771); test: Binding affinity to wild-type human ACVR1 (C188 to C509 residues) expressed in Escherichia coli BL21 at 1 uM by Kinomescan method relative to control
[4] = biological target: RAC-alpha serine/threonine-protein kinase (Homo sapiens) (UniProt P31749); test: Binding affinity to wild-type human partial length AKT1 expressed in Escherichia coli BL21 at 1 uM by Kinomescan method relative to control
Outline: (§1)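 Kinome-wide competition binding panel run by an outside provider, with each compound tested at a single concentration. Activity is read against the kinase panel.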

[5] = biological target: RAC-beta serine/threonine-protein kinase (Homo sapiens) (UniProt P31751); test: Binding affinity to wild-type human partial length AKT2 expressed in Escherichia coli BL21 at 1 uM by Kinomescan method relative to control; outline: as §1
[6] = biological target: Bone morphogenetic protein receptor type-1A (Homo sapiens) (UniProt P36894); test: Binding affinity to wild-type human partial length BMPR1A (Q214 to I532 residues) expressed in Escherichia coli BL21 at 1 uM by Kinomescan method relative to control
[7] = biological target: Bone morphogenetic protein receptor type-2 (Homo sapiens) (UniProt Q13873); test: Binding affinity to wild-type human partial length BMPR2 (R179 to Q526 residues) expressed in HEK293 cells at 1 uM by Kinomescan method relative to control; assay type: cell-based
[8] = biological target: Cyclin-dependent kinase-like 2 (Homo sapiens) (UniProt Q92772); test: Binding affinity to wild-type human partial length CDKL2 (M1 to D327 residues) expressed in Escherichia coli BL21 at 1 uM by Kinomescan method relative to control
[9] = biological target: Receptor tyrosine-protein kinase erbB-4 (Homo sapiens) (UniProt Q15303); test: Binding affinity to wild-type human partial length ERBB4 (L690 to K994 residues) expressed in Escherichia coli BL21 at 1 uM by Kinomescan method relative to control
[10] = biological target: Fibroblast growth factor receptor 1 (Homo sapiens) (UniProt P11362); test: Binding affinity to wild-type human partial length FGFR1 (P357 to V669 residues) expressed in Escherichia coli BL21 at 1 uM by Kinomescan method relative to control
[11] = biological target: Tyrosine-protein kinase Fgr (Homo sapiens) (UniProt P09769); test: Binding affinity to wild-type human partial length FGR (L233 to T529 residues) expressed in Escherichia coli BL21 at 1 uM by Kinomescan method relative to control
[12] = biological target: Cyclin-G-associated kinase (Homo sapiens) (UniProt O14976); test: Binding affinity to wild-type human partial length GAK (G13 to Y338 residues) expressed in Escherichia coli BL21 at 1 uM by Kinomescan method relative to control
[13] = tested on: Mast/stem cell growth factor receptor Kit (Homo sapiens), P10721 [D816H]; test: Binding affinity to human partial length KIT D816H mutant (I571 to D952 residues) expressed in HEK293 cells at 1 uM by Kinomescan method relative to control; assay type: cell-based
[14] = biological target: Tyrosine-protein kinase Lck (Homo sapiens) (UniProt P06239); test: Binding affinity to wild-type human partial length LCK (R207 to P509 residues) expressed in Escherichia coli BL21 at 1 uM by Kinomescan method relative to control
[15] = biological target: Mitogen-activated protein kinase kinase kinase kinase 4 (Homo sapiens) (UniProt O95819); test: Binding affinity to wild-type human partial length MAP4K4 (M1 to R310 residues) expressed in Escherichia coli BL21 at 1 uM by Kinomescan method relative to control
[16] = biological target: MAP kinase-activated protein kinase 5 (Homo sapiens) (UniProt Q8IW41); test: Binding affinity to wild-type human partial length MAPKAPK5 (M1 to D322 residues) expressed in HEK293 cells at 1 uM by Kinomescan method relative to control; assay type: cell-based
[17] = biological target: Serine/threonine-protein kinase 38 (Homo sapiens) (UniProt Q15208); test: Binding affinity to wild-type human partial length NDR1 (N33 to E449 residues) expressed in HEK293 cells at 1 uM by Kinomescan method relative to control; assay type: cell-based
[18] = tested on: Phosphatidylinositol 4,5-bisphosphate 3-kinase catalytic subunit alpha isoform (Homo sapiens), P42336 [C420R]; test: Binding affinity to human partial length PIK3CA C420R mutant (R108 to N1068 residues) expressed in HEK293 cells at 1 uM by Kinomescan method relative to control; assay type: cell-based
[19] = biological target: Serine/threonine-protein kinase pim-1 (Homo sapiens) (UniProt P11309); test: Binding affinity to wild-type human partial length PIM1 (A15 to K313 residues) expressed in Escherichia coli BL21 at 1 uM by Kinomescan method relative to control
[20] = biological target: Protein kinase C theta type (Homo sapiens) (UniProt Q04759); test: Binding affinity to wild-type human partial length PRKCQ (L350 to S706 residues) expressed in Escherichia coli BL21 at 1 uM by Kinomescan method relative to control
[21] = biological target: Serine/threonine-protein kinase 16 (Homo sapiens) (UniProt O75716); test: Binding affinity to wild-type human partial length STK16 (G11 to I305 residues) expressed in Escherichia coli BL21 at 1 uM by Kinomescan method relative to control
[22] = biological target: TRAF2 and NCK-interacting protein kinase (Homo sapiens) (UniProt Q9UKE5); test: Binding affinity to wild-type human partial length TNIK (D4 to K311 residues) expressed in Escherichia coli BL21 at 1 uM by Kinomescan method relative to control
[23] = biological target: Serine/threonine-protein kinase WNK3 (Homo sapiens) (UniProt Q9BYP7); test: Binding affinity to wild-type human partial length WNK3 (M1 to D434 residues) expressed in HEK293 cells at 1 uM by Kinomescan method relative to control; assay type: cell-based
[24] = biological target: Mitogen-activated protein kinase kinase kinase 12 (DLK) (Homo sapiens) (UniProt Q12852); test: Binding affinity to wild-type human full length DLK (M1 to P859 residues) expressed in HEK293 cells at 1 uM by Kinomescan method relative to control

Row | SMILES | EC50 (Aurora kinase B) [nM] | Activity [1] [%] | Activity [2] [%] | Activity [3] [%] | Activity [4] [%] | Activity [5] [%] | Activity [6] [%] | Activity [7] [%] | Activity [8] [%] | Activity [9] [%] | Activity [10] [%] | Activity [11] [%] | Activity [12] [%] | Activity [13] [%] | Activity [14] [%] | Activity [15] [%] | Activity [16] [%] | Activity [17] [%] | Activity [18] [%] | Activity [19] [%] | further results
1 | CCC(=O)Nc1ccc(C(=O)Nc2ccc(Nc3ncc4c(n3)N(C)c3ccc(C)cc3C(=O)N4C)cc2)cc1 | 11 | 61 | 78 | 80 | 99 | 100 | 100 | 77 | 100 | 96 | 82 | 96 | 99 | 72 | 86 | 95 | 55 | 80 | 89 | 85 | Activity [20]: 99%; Activity [21]: 77%; Activity [22]: 100%; Activity [23]: 100%; Activity [24]: 98%
2 | C=CC(=O)Nc1ccc(C(=O)Nc2ccc(Nc3ncc4c(n3)N(C)c3ccc(C)cc3C(=O)N4C)cc2)cc1 | 7.1 | 85 | 95 | 93 | 100 | 95 | 82 | 95 | 86 | 96 | 84 | 93 | 82 | 83 | 90 | 98 | 99 | 87 | 58 | 88 | Activity [20]: 96%; Activity [21]: 77%; Activity [22]: 100%; Activity [23]: 100%; Activity [24]: 100%
